Results on 84 variants are retold here after the RNAGym collection of RNA variant scans (doi:10.1126/science.aae0568).

Variants at the floor of the assay were thinned out. A value given as a limit tells only on which side of the number the result lay.

B1: tRNA (parent)
chain: GUUCCGUUGGCGUAAUGGUAACGCGUCUCCCUCCUAAGGAGAAGACUGCGGGUUCGAGUCCCGUACGGAACG

Variants of B1 are the subject of this data set. Put plainly: yeast fitness relative to wild type (ratio to wild type); higher = fitter; tRNA-Arg(CCU), competitive growth, 37 C, YPD. The procedure, abridged: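 A pool of Saccharomyces cerevisiae strains, each with a tRNA-Arg(CCU) gene variant at the native genomic locus, was competed in YPD at 37°C for 24 hours across six parallel replicates. The variants had been chemically synthesised at a 3% per-site mutation rate over 69 sites, and gene amplicons before and after competition were read by 100-nucleotide paired-end sequencing. Darwinian fitness relative to wild type rested on changes in genotype frequencies. Genotypes required ≥ 100 starting reads, and estimates < 0.5 were set to 0.5.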
Turning to C4G U7G A21C, the yeast fitness was no more than 0.5.
The result for C4G G48C G51C A57U G68C reads 0.55; that for C4G G6A G10C U19A C24G A43G C61G A65U, 0.576.
To C4G G12A belongs 0.781; to C4G G10A A21G, 0.547; to C4G U16G U19C A21C C49U G50A, 0.621.
To C4G G10C C24U C34U A36U C46A belongs no more than 0.5.
On to C4G G9C G41A C55U U59A, for which the yeast fitness is no more than 0.5.
On to C4G U35A A36U, for which the yeast fitness was no more than 0.5.
Turning to C4G G6A G23A A43G, the yeast fitness was no more than 0.5.
The result for C4G G18C C62G reads no more than 0.5.
To C4G U7A U26A A40C A42G G58C G68A belongs no more than 0.5.
For the variant C4G U19C C22G G50A A57C, the yeast fitness is no more than 0.5.
The result for C4G G18A C30U C60G reads 0.515; that for C4G U16C U32A C46U G63C, no more than 0.5.
The result for C4G C34G A42U C61U reads 0.646; that for C4G U13C A45U G56C, no more than 0.5; that for C4G U13C A15G G48A C61A, 0.672.
With C4G G6A C11U C29A G63A A70G, the yeast fitness was no more than 0.5.
The result for C4G G12A C30U G63A G68C reads 0.574.
With C4G C61G G63C A70G, the yeast fitness was 0.516.
To C4G G12A C24U belongs no more than 0.5; to C4G U7G G10C G38C C49G A69C, no more than 0.5.
To C4G G39A U53A belongs no more than 0.5.
The result for C4G U8C G17A C27G A36U C62G reads 0.607; that for C4G G6A A21C U53A U54A, no more than 0.5; that for C4G G23C G56C, no more than 0.5.
With C4G G38A C66U, the yeast fitness was no more than 0.5.
To C4G G9A A14G G25C A57C U64A belongs no more than 0.5.
Turning to C4G U16G C30U C34A U53G, the yeast fitness was no more than 0.5.
For the variant C4G G17A A70G, the yeast fitness amounted to 0.567.
To C4G G18C G51A belongs no more than 0.5.
The result for C4G G10A G41C reads no more than 0.5; that for C4G U8C U16A A21C C24G A37U C55U, no more than 0.5; that for C4G U32G, 0.628.
The result for C4G U35A C61A reads no more than 0.5.
For the variant C4G U8A G12A A57G, the yeast fitness is no more than 0.5.
To C4G U7C A14C C30U A40U C49U belongs no more than 0.5; to C4G C60A, 0.642.
The result for C4G C34G A37U A42U C61U reads no more than 0.5; that for C4G G23A A36G G68U, no more than 0.5.
As for C4G G38A C55U, the yeast fitness was no more than 0.5.
The result for C4G C62A reads 0.67; that for C4G G50A C55U, no more than 0.5.
For C4G U32G C62U G67U, the yeast fitness is no more than 0.5.
The result for C4G U8C C24G A42C G67A reads 0.558; that for C4G U7A C22U C66A, no more than 0.5; that for C4G G23A C29G A37C, 0.651.
In the case of C4G G6A C24U A40U A65C A69U, the yeast fitness is 0.815.
For C4G G17C C22G, the yeast fitness was no more than 0.5.
To C4G U16C C29G A36U C60G belongs no more than 0.5; to C4G C60U G63C G68A, no more than 0.5.
To C4G G25A U54G belongs no more than 0.5; to C4G U19C C62U, 0.799; to C4G U28A A40C G50A, no more than 0.5.
Consider C4G G9C G41A C55U U59A A70U, for which the yeast fitness came to 0.545.
The result for C4G U26C C46U reads 0.702.
To C4G C55U belongs 0.748; to C4G G18C U64A, no more than 0.5.
The result for C4G C34G U47A C49A A65G reads 0.519.
On to C4G G9C U35C G41A C55U U59A A70U, for which the yeast fitness was no more than 0.5.
As for C4G U16C A70C, the yeast fitness stood at 0.709.
The result for C4G U7G G10C C24U C29A A45U C46G U47A G50A U64G reads no more than 0.5; that for C4G G17A G51A C66U, no more than 0.5.
The result for C4G U35A reads 0.772; that for C4G G12A U26A, no more than 0.5; that for C4G G6A A21C, 0.701.
The result for C4G U7A G9C G17C G48A reads no more than 0.5; that for C4G G9A U28C G39A, no more than 0.5; that for C4G U8A G12A A42G G44A U64C, no more than 0.5.
On to C4G U7A G9A C11U C30G C62A, for which the yeast fitness worked out at 0.628.
The result for C4G G58A G67U A69C reads 0.542.
To C4G U32C G63C belongs 0.605; to C4G C34G A43G A57C, no more than 0.5.
The result for C4G U7G G12C A20U C49U U54A C55U A70C reads no more than 0.5.
As to C4G G48C, the yeast fitness amounted to 0.822.
In the case of C4G U8G C27G G48C, the yeast fitness is no more than 0.5.
To C4G U19A C31G belongs no more than 0.5; to C4G U19C G48C A69C, 0.602; to C4G U7C C24U A65G, 0.857.
The result for C4G U8A C22U C46G G63A reads no more than 0.5.
Regarding C4G G44C U47A, the yeast fitness was 0.592.
The result for C4G G23A C29G A37C C61G reads no more than 0.5; that for C4G U8C C24G A42C C61G, no more than 0.5.
